# Screens (PubChem)
# Many of the other results were omitted from the sample, so hits are more common in it than they were.
# H69AR inhibit: growth inhibitors of human H69AR lung tumor cells; AID 598; H69AR lung tumor viability, ATP luminescence, 72 h; hits give low values; 85,000 tested, 6% active; viability, % at 10 µM;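 active means viability at or below 40%; inactive means viability above 40%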;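 further: multidrug resistant small cell line overexpressing MRP-1 efflux transporter; 100% = mean luminescence of untreated control wells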
# HCT116 bCat-KO: beta-catenin-lacking colon tumor cell growth suppression; HCT116 beta-catenin knockout viability, CellTiter-Glo, 60 h; hits give low values; viability, % at 10 µM; 140,000 tested, 1.5% active; AID 818;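 active means viability at or under a set limit, the compound median less 4 SD, cut at about 6% in these data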;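 further: 0% = Hyamine 1622 control at 20 µM and 100% = untreated cell control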
# HCT116 PTEN-null: growth suppressors of cells with PTEN tumor suppressor deletion. HCT116 PTEN-null viability, CellTiter-Glo, 60 h; hits give low values. viability, % at 10 µM. 140,000 tested, 1.2% active. AID 827;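 active means viability at or below a set limit, 4 SD under the median of all tested compounds, cut at about 3.7% in these data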;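 further: PTEN knockout HCT116 line with beta catenin targeted HCT116 as companion control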
# Fibroblast inh: blocks proliferation of human lung fibroblasts | viability, % at 10 µM | 85,000 tested, 1.1% active | LL 47 human lung fibroblast viability, ATP luminescence; hits give low values;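 active means viability at or below 50% in the single dose screen; inactive means viability above 50%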;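 further: compound exposure lasted 72 h before the ATP readout; 100% = median luminescence of untreated cell-only wells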
#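 Signal: luminescent ATP detection, CellTiter-Glo; assay system: LL 47 human lung fibroblasts; input: 1,150 cells/well; incubation: overnight cell rest, 72 h compound treatment at 37 °C; measure: % viability versus median cells-only luminescence; medium: IMEM growth medium with 15% fetal bovine serum; dosing: compound addition at 0.1% DMSO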
# HUVEC inhibit: inhibitors of human endothelial cell proliferation; HUVEC proliferation, CellTiter-Glo luminescence, 72 h; hits give low values; viability, % at 10 µM (by protocol); 86,000 tested, 1.1% active;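 active means viability at or below 30%; inactive means viability above 30%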;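 further: 100% = median luminescence of DMSO-only cell control wells on each plate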
# * marks the source's active call; other numbers are inactive results; . = no result given.
SMILES,H69AR inhibit,HCT116 bCat-KO,HCT116 PTEN-null,Fibroblast inh,HUVEC inhibit
CCNC(=O)C(=O)NCC1OCCCN1S(=O)(=O)c1cccs1 (centres undefined),.,91,97,.,.
Cc1cc(C)c2c(=O)n(CC(=O)N3CCC(N4CCCCC4)CC3)sc2n1,103,1.8*,1.9*,76,105
CCOc1nc(Nc2ccc(OC)cc2)nc(OCC)n1,105,106,108,103,100
Cc1[nH][nH]c(=O)c1C(c1ccc(-c2ccc(Cl)c(Cl)c2)o1)c1c(C)[nH][nH]c1=O,30*,49,43,69,38
CCOC(=O)C1=C(O)/C(=C\c2ccc(CNC(=O)C(=O)Nc3ccccc3)o2)N=C1C,36*,100,103,106,98
O=C(CC(Nc1ccc(F)cc1)C(=O)O)c1ccccc1 (centres undefined),96,78,85,108,99
COc1ccc(CN(CC2CCCO2)C(=O)CN2C(=O)COc3ccccc32)cc1OC (centres undefined),75,80,85,110,95
COc1ccc(Nc2nc(N3CCCCC3)c3ccccc3n2)cc1,.,10,10,.,.
C=CCOC(=O)C(C#N)c1nc2ccccc2nc1N1CCC(C(=O)OCC)CC1 (centres undefined),39*,86,78,97,91
Cc1cc(NC(=S)NC(=O)c2ccccc2)ccc1-c1cc2ccccc2oc1=O,.,68,59,.,.
Cc1c(NC2=C(Cl)C(=O)N(c3ccccc3Cl)C2=O)c(=O)n(-c2ccccc2)n1C,.,91,91,.,.
CCN(CC)c1ccc(C(=O)OCC(=O)Nc2sccc2C#N)cc1,.,88,92,.,.
COc1cc(/C=N/NC(=O)CN2CCCCC2)ccc1OCc1ccc(Br)cc1,.,91,92,.,.
O=C(Nc1ccc2c(c1)C(=O)N(c1ccccc1)C2=O)C1CCCO1 (centres undefined),92,97,97,105,101
CC(C)(C)c1ccc(/C=C2\SC(=O)N(CCNC(=O)c3cccc(S(=O)(=O)N4CCOCC4)c3)C2=O)cc1,.,31,24,.,.
O=C(/C=C/c1ccc(OCc2ccccc2)c(OCc2ccccc2)c1)c1cccnc1,.,1.5*,1.6*,.,.
COc1ccc(-c2nnn(CC(=O)NC3CCCc4ccccc43)n2)cc1OC (centres undefined),25*,.,.,66,100
COc1ccccc1C(=O)Nc1cc(Cl)ccc1O,87,83,75,96,87
O=C(OCn1ncc(Br)c(Br)c1=O)c1c(F)cccc1F,1.0*,1.4*,1.5*,2.0*,2.0*
Cc1c(Cl)cnc(NC(=O)CSc2nncs2)c1Cl,.,98,100,.,.
C(#CCN1CCC(Cc2ccccc2)CC1)COCCOCc1ccccc1,.,80,83,.,.
CCn1ncc(C2=NOC(C(=O)Nc3cc(OC)c(Cl)cc3OC)C2)c1C (centres undefined),39*,99,102,97,92
Cc1ccc(S(=O)(=O)c2c(C)nn(C(C)(C)C)c2OC(=O)c2cccs2)cc1,110,78,74,101,12*
CCCOC(=O)c1ccc(Oc2c(-c3ccc(OCC)cc3O)n[nH]c2C)cc1,2.2*,103,97,54,4.5*
CCOc1ccc2ccccc2c1/C=N/NC(=O)CNC(=O)Cc1ccccc1,.,94,99,.,.
SMILES,H69AR inhibit,HCT116 bCat-KO,HCT116 PTEN-null,Fibroblast inh,HUVEC inhibit
CCOC(=O)NC(NC(=O)OCC)C(=O)c1ccccc1,.,95,90,.,.
COc1cc(C2C3=C(Nc4ncnn42)c2ccccc2CC3)cc(OC)c1OC (centres undefined),29*,16,14,50,54
O=C(NNC(=S)Nc1ccc(OC(F)F)cc1)c1cc2c(s1)CCCC2,.,87,96,.,.
Cc1nn(-c2nc3ccccc3[nH]2)c(N)c1-c1ccccc1,20*,13,7,69,80
CC(=O)Nc1ccc(S(=O)(=O)N2CCN(c3nc(NC4CCCC4)c4ccccc4n3)CC2)cc1,1.4*,1.5*,1.5*,85,11*
Cc1ccc(-c2cc(C(=O)Nc3cc(C)on3)c3ccccc3n2)cc1,.,88,99,.,.
Cc1[nH]n(-c2ccc([N+](=O)[O-])cc2)c(=O)c1N=Nc1nc2ccccc2s1,35*,.,.,.,41
Cc1cc2oc(=O)cc(CN3CCOCC3)c2cc1C,79,86,88,97,96
COc1cc(C(=O)N[C@H](C(=O)NC(C)C23CC4CC(CC(C4)C2)C3)C(C)C)cc(OC)c1OC (some centres undefined),42,70,77,48*,44
N#CC1=C(N)OC(c2ccccc2)=C(C#N)C1c1ccc2c(c1)OCO2 (centres undefined),98,94,88,94,95
CNC(=O)c1cc2c(=O)n3cccc(C)c3nc2n(C(C)C)c1=N,80,70,71,99,94
COc1ccc(S(=O)(=O)CCC(=O)Nc2ccc(OC)cc2OC)cc1,84,92,92,97,94
O=C(Cc1nc(=O)c2ccccc2s1)Nc1ccccc1,.,104,97,.,.
COc1cccc(-c2nnc3n2N=C(C(C)(C)C)CS3)c1,98,5.5*,4,52,36
CSc1cc(-c2ccccc2)n(Cc2c(Cl)cccc2Cl)c(=O)c1C#N,12*,26,30,33*,29
CC(=O)Nc1nonc1-c1nc2ccccc2n1Cc1ccccc1,.,75,73,.,.
N#CC(C#N)=C1NC2(CCCC2)Cc2ccccc21,.,92,97,.,.
CCn1c2ccccc2c2cc(NC(=O)CSc3nnnn3-c3ccccc3)ccc21,20*,94,91,79,73
Cc1nn(-c2ccccc2)c2sc(C(=O)n3cccn3)cc12,38*,.,.,92,48
CCc1ccc(-c2nc(C(N)=O)c3[nH]c(=O)n(-c4ccccc4OC)c3n2)cc1,16*,39,26,37*,39
CCn1cc([N+](=O)[O-])c(C(=O)N2N=C(c3cccc4ccccc34)CC2c2ccccc2O)n1 (centres undefined),79,3.4*,7,88,78
CN(C)CCNC(=O)/C(=C/c1ccc(-c2ccc(Cl)cc2)o1)NC(=O)c1ccccc1,.,0.9*,0.8*,.,.
Oc1ccc(CN2CCN(c3ccccc3)CC2)c2cccnc12,23*,3.0*,2.8*,26*,89
CCN1C/C(=C/c2cccc([N+](=O)[O-])c2)C(=O)/C(=C/c2cccc([N+](=O)[O-])c2)C1,.,1.7*,1.6*,.,.
COc1ccc2c(c1)OC1(C)CC2C(C(=O)c2ccccc2OC)C(=O)N1 (centres undefined),33*,91,91,97,98
CCOC(=O)n1c(=O)n(Cc2ccc(Cl)c(Cl)c2)c2ccccc21,.,76,77,.,.
Cc1nnc2sc(-c3ccc(NC(=O)c4cccnc4)cc3)nn12,10*,.,.,103,99
Cc1ccc(C(NC(=O)N2CCOCC2)=C(Cl)Cl)cc1F,8.7*,3.4*,1.4*,92,103
CCCN1C(=O)/C(=N\OCC(=O)NCC(F)(F)F)c2ccccc21,.,93,96,.,.
